# Data: ChEMBL document CHEMBL1139618, “The synthesis of substituted bipiperidine amide compounds as CCR3 ligands: antagonists versus agonists” (Bioorg Med Chem Lett, 2005)
# “And” between values parts separate entries of the source, which are not always exact repeats. Identical values can stand only once.
# Columns and labels:
# [1] = molecular target: T1, C-C chemokine receptor type 3 (Homo sapiens) (UniProt P51677); assay: In vitro percent increase over basal binding of [35S]-GTP-gamma S against C-C chemokine receptor type 3 at 10 uM; type: functional
# T1 sequence (whole entry): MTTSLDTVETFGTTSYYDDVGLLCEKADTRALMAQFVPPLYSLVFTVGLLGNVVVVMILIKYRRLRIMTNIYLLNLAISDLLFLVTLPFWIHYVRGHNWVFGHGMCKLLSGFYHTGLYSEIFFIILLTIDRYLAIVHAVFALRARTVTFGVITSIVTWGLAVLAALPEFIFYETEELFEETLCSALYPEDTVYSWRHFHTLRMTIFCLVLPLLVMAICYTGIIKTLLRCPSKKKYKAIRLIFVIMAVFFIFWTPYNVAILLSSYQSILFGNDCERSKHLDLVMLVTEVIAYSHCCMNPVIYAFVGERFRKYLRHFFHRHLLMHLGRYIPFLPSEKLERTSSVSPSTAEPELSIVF
# Outline: (§1)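 [³⁵S]GTPγS binding to CCR3 receptor-membrane preparations in excess GDP, testing for agonism. E_max % is the percent rise over basal [³⁵S]GTPγS binding at 10 μM compound, expressed as a percent of the maximal response to 100 nM eotaxin.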
# [2] = molecular target: T2, C-C chemokine receptor type 3 (Homo sapiens, UniProt P51677); assay: (§2) In vitro binding activity against C-C chemokine receptor type 3 using [35S]GTP-gamma-S, as radioligand; type: functional
# T2 sequence (P51677 whole entry): T1 sequence (whole entry)
# [3] = molecular target: T1, C-C chemokine receptor type 3 (Homo sapiens); assay: In vitro percent increase over basal binding of [35S]-GTP-gamma S against C-C chemokine receptor type 3; type: functional; outline: as §1
# [4] = molecular target: T1, C-C chemokine receptor type 3 (Homo sapiens); assay: In vitro percent inhibition against C-C chemokine receptor type 3 using [35S]GTP-gamma-S, as radioligand at 1 uM; type: functional
# [5] = molecular target: T1, C-C chemokine receptor type 3 (Homo sapiens); assay: In vitro binding activity against C-C chemokine receptor type 3 using [35S]GTP-gamma-S, as radioligand at 1 uM; type: functional
# [6] = molecular target: T1, C-C chemokine receptor type 3 (Homo sapiens); assay: as §2; type: functional; details: concentration not given here
# [7] = molecular target: T1, C-C chemokine receptor type 3 (Homo sapiens); assay: In vitro percent inhibition against C-C chemokine receptor type 3 using [35S]GTP-gamma-S, as radioligand; at 1 uM; type: functional
# [8] = In vivo Area under curve in rat at 3 mg/kg after IV administration; type: ADME, organism-based; parameters: dose 3 mg/kg, route intravenous
# [9] = Inhibitory concentration against CREM 3 cell line using calcium flux assay at 37 C at 7.4 pH with compound dissolved in DMSO; type: functional, cell-based; details: CREM3
# Outline: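 CREM3 cells (rat Y3 line transfected with human CCR3) were used at 37 °C. Compounds were dissolved in DMSO and diluted in pH 7.4 HBSS containing HEPES, BSA and probenecid.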
SMILES,Ki [2],other results
COc1ccccc1C(=O)NCC1CCCN(C2CCN(Cc3ccc(Cl)c(Cl)c3)CC2)C1 (stereo not drawn),92 nM,
Cc1ccccc1C(=O)NCC1CCCN(C2CCN(Cc3ccc(Cl)c(Cl)c3)CC2)C1 (stereo not drawn),60 nM,
O=C(NCC1CCCN(C2CCN(CCc3ccc(Cl)c(Cl)c3)CC2)C1)c1ccc2ncccc2c1 (stereo not drawn),180 nM,Emax [1]: 2%
O=C(NCC1CCCN(C2CCN(CC3CCCCC3)CC2)C1)c1ccc2ncccc2c1 (stereo not drawn),,inhibition [4]: 17%
O=C(NCC1CCCN(C2CCN(C(=O)Cc3ccc(Cl)c(Cl)c3)CC2)C1)c1ccc2ncccc2c1 (stereo not drawn),767 nM,
O=C(NCC1CCCN(C2CCN(Cc3cc(Cl)ccc3Cl)CC2)C1)c1ccc2ncccc2c1 (stereo not drawn),391 nM,Emax [1]: 45%
O=C(NCC1CCCN(C2CCN(Cc3ccc(Cl)cc3)CC2)C1)c1ccc2ncccc2c1 (stereo not drawn),95 nM,Emax [1]: -8%
O=C(Nc1ccc(Cl)c(Cl)c1)NN1CCC(N2CCCC(CNC(=O)c3ccc4ncccc4c3)C2)CC1 (stereo not drawn),,inhibition [4]: 6%
O=C(NCC1CCCN(C2CCN(Cc3ccccc3Cl)CC2)C1)c1ccc2ncccc2c1 (stereo not drawn),,inhibition [5]: 36%
O=C(NCC1CCCN(C2CCN(Cc3ccc(Cl)c(Cl)c3)CC2)C1)c1nccc2ccccc12 (stereo not drawn),34 nM,
O=C(NCC1CCCN(C2CCN(Cc3ccc(Cl)c(Cl)c3)CC2)C1)c1ccc2[nH]ccc2c1 (stereo not drawn),29 nM,
O=C(NCC1CCCN(C2CCN(Cc3ccc(Cl)c(Cl)c3)CC2)C1)c1ccccc1Cl (stereo not drawn),,inhibition [6]: 27%
Cc1ccccc1CC(=O)NCC1CCCN(C2CCN(Cc3ccc(Cl)c(Cl)c3)CC2)C1 (stereo not drawn),86 nM,
O=C(NCC1CCCN(C2CCN(Cc3ccc(Cl)c(Cl)c3)CC2)C1)c1ccc2nc[nH]c2c1 (stereo not drawn),47 nM,
O=C(NCC1CCCN(C2CCN(Cc3ccc(Cl)c(Cl)c3)CC2)C1)c1ccc2ccccc2c1 (stereo not drawn),48 nM,
O=C(NCC1CCCN(C2CCN(C(=O)c3ccc(Cl)c(Cl)c3)CC2)C1)c1ccc2ncccc2c1 (stereo not drawn),,inhibition [7]: 20%
O=C(NCC1CCCN(C2CCN(Cc3ccc(Cl)c(Cl)c3)CC2)C1)c1ccc2ncccc2c1 (stereo not drawn),23 nM,Emax [1]: -7%; AUC [8]: 264 ng·h/mL; IC50 [9]: 215 nM

# Further lines, with some results ahead:
Ki [2],SMILES,other results
398 nM,O=C(NCC1CCCN(C2CCN(Cc3cc(Cl)cc(Cl)c3)CC2)C1)c1ccc2ncccc2c1 (stereo not drawn),Emax [1]: 45%
107 nM,O=C(NCC1CCCN(C2CCN(Cc3ccc(Cl)c(Cl)c3)CC2)C1)C1CCCCC1 (stereo not drawn),
7.3 nM,CC1CN(Cc2ccc(Cl)c(Cl)c2)CCC1N1CCCC(CNC(=O)c2ccc3ncccc3c2)C1 (stereo not drawn),Emax [3]: 96%
533 nM,CC(=O)NCC1CCCN(C2CCN(Cc3ccc(Cl)c(Cl)c3)CC2)C1 (stereo not drawn),
99 nM,O=C(NCC1CCCN(C2CCN(Cc3ccc(Cl)c(Cl)c3)CC2)C1)c1cnnc2ccccc12 (stereo not drawn),
50 nM,CC1(N2CCCC(CNC(=O)c3ccc4ncccc4c3)C2)CCN(Cc2ccc(Cl)c(Cl)c2)CC1 (stereo not drawn),Emax [3]: 8%
74 nM,CC(c1ccc(Cl)c(Cl)c1)N1CCC(N2CCCC(CNC(=O)c3ccc4ncccc4c3)C2)CC1 (stereo not drawn),Emax [1]: -12%
58 nM,O=C(NCC1CCCN(C2CCN(Cc3ccc(Cl)c(Cl)c3)CC2)C1)c1cccc2ccccc12 (stereo not drawn),
30 nM and 36 nM,O=C(NCC1CCCN(C2CCN(Cc3ccc(Cl)c(Cl)c3)CC2)C1)c1cccc2cccnc12 (stereo not drawn),
36 nM,O=C(NCC1CCCN(C2CCN(Cc3ccc(Cl)c(Cl)c3)CC2)C1)c1cccc2[nH]ccc12 (stereo not drawn),
80 nM,O=C(NCC1CCCN(C2CCN(Cc3ccc(Cl)c(Cl)c3)CC2)C1)c1ccnc2ccccc12 (stereo not drawn),
